Assay outcomes deposited in PubChem BioAssay by several laboratories.
Compounds with a hit are over-represented: about 2.2% of the library has one in this group of screens.
Ecoli rRNA inh – inhibitors of bacterial rRNA selective over humanized ribosomes; GFP signal change (wild-type ribosome), % (concentration not given with the values); E. coli WT GFP vs humanized-ribosome RFP mutants, fluorescence, 24 h; stronger effect = lower value; DMSO median 0, no signal -100; 350,000 compounds, 1.6% hits;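 active means significant combined selectivity score with lowered wild-type GFP, culture density cut under 30%, mutant RFP and density less affected; inactive means any of these conditions unmet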
Cneo AK release – causes C. neoformans cell lysis | adenylate kinase release luminescence, 4 h; normalised: neutral wells 0, clomiphene wells 100 | 360,000 compounds, 0.2% hits | lysis activity, % at 15 µM;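 active means mean lysis activity across replicates of at least 80%, whatever share of replicates individually reach that level; inactive means mean lysis activity below 80%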
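Signal: Adenylate kinase release luminescence | Assay system: Log-phase Cryptococcus neoformans yeast cells | Input: Cells at 5 × 10^6 per mL | Buffer or medium: Fresh YPD growth medium | Compound: Single dose | Schedule: Static 4 h at 37 °C with compound, 1 h detection | Controls: Clomiphene | Read-out: Luminescence rise reflecting yeast cell lysis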
CR mimetic SO – yeast age-related superoxide inhibition as caloric restriction mimetic | 330,000 compounds, 0.18% hits | superoxide response (% of plate mean), % at 10 µM | AID 2690 | S. cerevisiae aged cells, superoxide DHE fluorescence; stronger effect = lower value;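 active means superoxide response under a set limit, about three screen SD below normal, cut at about 65% in these data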;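 further: yeast aged for seven days with compound at 30 °C before DHE staining; 100% = average MFI of all compound-treated wells on the plate with controls excluded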
PglD DTNB – inhibitors of Campylobacter jejuni PglD acetyltransferase. purified PglD enzyme, DTNB colorimetric CoA detection. inhibition, % at 12.5 µM. 360,000 compounds, 0.098% hits; in the data active means inhibition above about 16%, passing the limit was not always enough
Mot1-301 SUMO – SUMOylation pathway inhibition by Mot1-301 growth rescue; growth rescue, % at 18.8 µM; S. cerevisiae Mot1-301 growth rescue, ATP luminescence, 38.5C; percent above DMSO median, 100 means doubled; 320,000 compounds, 1% hits;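 active means every valid replicate shows activation above 250% relative to neutral control wells; inactive means the rest, any valid replicate at or below 250%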;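 further: OY570 slx delta 5 strain wells were the positive control but not used for scaling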
Numbers without * were called inactive; nt = no result shown; + = active, no number.

SMILES	Ecoli rRNA inh	Cneo AK release	CR mimetic SO	PglD DTNB	Mot1-301 SUMO
Nc1ccccc1C(=O)N1CCC(O)(c2ccc(Cl)cc2)CC1	-5.0	-2.4	104.7	-4.8	324.7*
S=C(NCCN1CCCCC1)Nc1ccc(Br)cc1	9.4	13.2	113.2	1.0	347.8*
CCOc1ccc(Cl)cc1CSc1ncn[nH]1	-22.1*	14.4	94.8	nt	-11.0
COC(=O)[C@@]1(Cc2ccccc2)[C@H]2C(=O)N(C)C(=O)[C@H]2[C@H]2CN=C(SCc3ccc(C#N)cc3)N21	-21.3*	0.5	111.2	-0.5	nt
CCOc1ccc(NCC(=O)Nc2ccc(C)cc2C)cc1	-6.3	-4.6	81.4	4.2	-11.0
C/C=C/c1ccc2c(c1)[C@@H]1[C@@H](CCN1C(=O)Cc1ccncc1)[C@@H](CO)N2C	1.6	-0.5	nt	-1.9	nt
O=C(OCc1c(F)cccc1Cl)c1cnccn1	nt	1.1	99.2	-0.2	6.8
COc1cc(C)c(S(=O)(=O)NCc2ccc3c(c2)OCO3)cc1C	0.3	0.8	89.9	-2.0	0.7
O=S(=O)(c1ccc(F)cc1)c1nc(-c2ccco2)oc1Nc1ccc(F)cc1	nt	nt	94.7	nt	7.1
COC(=O)N/N=C/c1cn(Cc2ccccc2Cl)c2ccccc12	-25.8*	nt	108.8	nt	9.8
COc1ccc(NC(=O)N2CCC(c3nc4ccccc4[nH]3)CC2)cc1	-22.3*	nt	94.2	nt	-6.7
Oc1c(/C=N/c2ccccn2)sc2ccccc12	4.8	1.8	70.5	-5.1	+
S=C1NC2(CCCC2)N=C1c1ccccc1	5.9	nt	106.4	nt	490.1*
CN1c2ccc(-c3ccccc3F)cc2[C@H]2[C@H](CCN2C(=O)Nc2ccc(F)cc2)[C@H]1CO	3.2	-11.2	nt	2.0	nt
O=C(C[C@@H]1C=C[C@@H](NC(=O)Nc2cc(F)ccc2F)[C@@H](CO)O1)NCCCN1CCOCC1	2.9	27.2	nt	4.1	nt
O=C(C[C@H]1CC[C@H]2[C@@H](COC[C@@H](O)CN2S(=O)(=O)c2ccc(F)cc2)O1)NCc1ccc(Cl)c(Cl)c1	-16.2	6.5	nt	-1.0	nt
COc1ccc(C2SCC(=O)N2Cc2ccccc2)cc1 (stereo not given)	-2.6	-2.8	101.1	2.9	-0.6
CN(Cc1ccccc1)C1=CC(=[N+]2CCCC2)CC(C)(C)C1	-33.5*	-1.0	84.1	3.7	2.2
C[C@@H]1CCCCO[C@@H](CN(C)S(=O)(=O)c2cccs2)[C@H](C)CN([C@@H](C)CO)C(=O)c2cc(NS(=O)(=O)c3cn(C)cn3)ccc2O1	-0.6	1.7	nt	-1.0	nt
Cn1nc(-c2ccccc2)c(CN2CCN(c3ncccn3)CC2)c1Cl	-34.1*	nt	133.1	nt	7.5
Nc1ncncc1-c1ccc(Cl)cc1	-21.6*	2.0	102.8	1.6	13.8
CCC(C)c1ccc(-c2cc(C(=O)OCC(=O)Nc3cc(C)on3)c3ccccc3n2)cc1 (stereo not given)	nt	-4.2	120.5	-7.7	-13.4
CC(C)(C)C(=O)N1CCN(c2ccc([N+](=O)[O-])c(NCC3CCCO3)c2)CC1 (stereo not given)	-37.6*	2.0	106.4	-2.8	7.6
C[C@@H]1CN([C@H](C)CO)C(=O)c2cc(NC(=O)Cn3cnnn3)ccc2O[C@@H]1CN(C)CC1CCCCC1	3.7	43.3	nt	-0.5	nt
O=S(=O)(c1cccc(-c2csc(N/N=C/c3ccco3)n2)c1)N1CCOCC1	-23.3*	-0.3	104.9	6.5	-5.8
SMILES	Ecoli rRNA inh	Cneo AK release	CR mimetic SO	PglD DTNB	Mot1-301 SUMO
CC(C)Cn1cnc2c(c1=N)C(c1ccccc1)C1=C(CC(C)(C)CC1=O)O2 (stereo not given)	-37.9*	nt	98.2	nt	-3.0
COc1ccc(S(=O)(=O)Nc2ccc3c(c2)C(=O)N([C@H](C)CO)C[C@H](C)[C@H](CN(C)S(=O)(=O)c2ccccc2)O3)cc1	0.6	-2.3	nt	-0.4	nt
COc1ccc(C(=O)n2cnc3ccccc32)cc1Br	0.8	0.7	108.3	-1.5	-4.5
Cc1noc(C)c1NC(=O)N(C)C[C@H]1Oc2ccc(NC(=O)C3CC3)cc2CC(=O)N([C@@H](C)CO)C[C@H]1C	4.1	117.4*	nt	-0.9	nt
COc1ccc(NC(=O)N2C[C@@H](O)COC[C@H]3O[C@@H](CC(=O)NC4Cc5ccccc5C4)CC[C@@H]32)cc1	-2.9	-2.1	nt	-2.4	nt
c1ccc(COc2ccc(OCCN3CCCCC3)cc2)cc1	1.8	2.4	93.0	-1.0	445.5*
C[C@@H]1CCCCO[C@@H](CN(C)Cc2ccncc2)[C@@H](C)CN([C@@H](C)CO)C(=O)c2cc(NC(=O)c3ccccc3)ccc2O1	0.2	-0.2	nt	2.0	nt
